# Bioassay records deposited in PubChem BioAssay by several laboratories.
# Shown are actives, neighbours in structure and some others; about 1.1% of the full set was active somewhere.
# GASC-1 inh = human JMJD2C demethylase inhibition; inhibition, % at 2.35 µM; GST-JMJD2C(1-420) H3K9me3 demethylation, DELFIA europium; 330,000 tested, 0.069% active; AID 2099; Q9H3R0;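 active means more than half of a compound's replicate wells show inhibition beyond 50%, single wells judged on their own value; inconclusive means some, but no more than half, of replicates pass 50% inhibition; inactive means no replicate passes 50% inhibition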;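 further: signal counts dimethyl H3K9 product captured on neutravidin plate; 0% = median of DMSO wells and 100% = 0.3 times that DMSO median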
# SENP1 inh = SENP1 (human) catalytic domain inhibition; recombinant SENP1 catalytic domain, CyPet-SUMO1-YPet FRET cleavage; inhibition, % at 10 µM; 360,000 tested, 0.21% active;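 active means inhibition at least 30% at 10 µM, raw YFP signal under a set limit, fluorescence ratio 0.5 to 1.5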;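 further: 0% = enzyme with DMSO and 100% = no enzyme wells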
#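 Test system: recombinant human SENP1 catalytic domain, His6-tagged / Medium: pH 8 Tris buffer with EDTA, NaCl, BME, BSA, NP40, catalase / Also added: SUMO1 FRET substrate flanked by Cypet and Ypet, 25 nM / Times: 50 min reaction at room temperature / Signal: FRET, CFP and YFP emission / Control set: no-enzyme low control and enzyme-plus-DMSO high control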
# Arrestin-AP2 inh = inhibitors of human beta-arrestin and AP2 interaction; FITC-arrestin peptide / GST-AP2 beads, flow cytometry; AP2 beta2 appendage carries R879A mutation; inhibition, % at 10 µM; 340,000 tested, 0.31% active; AID 504490;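 active means inhibition above a set limit, near 3 SD of compounds lacking own fluorescence, cut at about 54% in these data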;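 further: plate controls were DMSO wells for no effect and 5 µM unlabelled arrestin peptide for full effect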
#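 system = GST-tagged AP2 beta2-adaptin appendage (R879A) on 4 µm glutathione beads | reagent = FITC-labelled arrestin peptide probe, 50 nM final | schedule = compound with beads 12 min RT, then probe 1 h RT | signal = HyperCyt-sampled flow cytometry, FL1 channel, ex 488/em 535 nm | read-out = percent response from loss of bead-bound FITC fluorescence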
# FAS-TE inh = blocks the thioesterase domain of human fatty acid synthase | 360,000 tested, 0.67% active | P49327 | inhibition, % at 15 µM | recombinant FAS-TE, OMFH fluorogenic substrate, fluorescence endpoint | AID 602261;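 active means compounds whose normalised, plate-corrected inhibition of enzyme fluorescence in the single-dose primary screen is 50% or more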;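 further: 0% = DMSO with enzyme and 100% = substrate without enzyme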
# Target sequence (P49327 whole entry, looked up, the tested form may be a part): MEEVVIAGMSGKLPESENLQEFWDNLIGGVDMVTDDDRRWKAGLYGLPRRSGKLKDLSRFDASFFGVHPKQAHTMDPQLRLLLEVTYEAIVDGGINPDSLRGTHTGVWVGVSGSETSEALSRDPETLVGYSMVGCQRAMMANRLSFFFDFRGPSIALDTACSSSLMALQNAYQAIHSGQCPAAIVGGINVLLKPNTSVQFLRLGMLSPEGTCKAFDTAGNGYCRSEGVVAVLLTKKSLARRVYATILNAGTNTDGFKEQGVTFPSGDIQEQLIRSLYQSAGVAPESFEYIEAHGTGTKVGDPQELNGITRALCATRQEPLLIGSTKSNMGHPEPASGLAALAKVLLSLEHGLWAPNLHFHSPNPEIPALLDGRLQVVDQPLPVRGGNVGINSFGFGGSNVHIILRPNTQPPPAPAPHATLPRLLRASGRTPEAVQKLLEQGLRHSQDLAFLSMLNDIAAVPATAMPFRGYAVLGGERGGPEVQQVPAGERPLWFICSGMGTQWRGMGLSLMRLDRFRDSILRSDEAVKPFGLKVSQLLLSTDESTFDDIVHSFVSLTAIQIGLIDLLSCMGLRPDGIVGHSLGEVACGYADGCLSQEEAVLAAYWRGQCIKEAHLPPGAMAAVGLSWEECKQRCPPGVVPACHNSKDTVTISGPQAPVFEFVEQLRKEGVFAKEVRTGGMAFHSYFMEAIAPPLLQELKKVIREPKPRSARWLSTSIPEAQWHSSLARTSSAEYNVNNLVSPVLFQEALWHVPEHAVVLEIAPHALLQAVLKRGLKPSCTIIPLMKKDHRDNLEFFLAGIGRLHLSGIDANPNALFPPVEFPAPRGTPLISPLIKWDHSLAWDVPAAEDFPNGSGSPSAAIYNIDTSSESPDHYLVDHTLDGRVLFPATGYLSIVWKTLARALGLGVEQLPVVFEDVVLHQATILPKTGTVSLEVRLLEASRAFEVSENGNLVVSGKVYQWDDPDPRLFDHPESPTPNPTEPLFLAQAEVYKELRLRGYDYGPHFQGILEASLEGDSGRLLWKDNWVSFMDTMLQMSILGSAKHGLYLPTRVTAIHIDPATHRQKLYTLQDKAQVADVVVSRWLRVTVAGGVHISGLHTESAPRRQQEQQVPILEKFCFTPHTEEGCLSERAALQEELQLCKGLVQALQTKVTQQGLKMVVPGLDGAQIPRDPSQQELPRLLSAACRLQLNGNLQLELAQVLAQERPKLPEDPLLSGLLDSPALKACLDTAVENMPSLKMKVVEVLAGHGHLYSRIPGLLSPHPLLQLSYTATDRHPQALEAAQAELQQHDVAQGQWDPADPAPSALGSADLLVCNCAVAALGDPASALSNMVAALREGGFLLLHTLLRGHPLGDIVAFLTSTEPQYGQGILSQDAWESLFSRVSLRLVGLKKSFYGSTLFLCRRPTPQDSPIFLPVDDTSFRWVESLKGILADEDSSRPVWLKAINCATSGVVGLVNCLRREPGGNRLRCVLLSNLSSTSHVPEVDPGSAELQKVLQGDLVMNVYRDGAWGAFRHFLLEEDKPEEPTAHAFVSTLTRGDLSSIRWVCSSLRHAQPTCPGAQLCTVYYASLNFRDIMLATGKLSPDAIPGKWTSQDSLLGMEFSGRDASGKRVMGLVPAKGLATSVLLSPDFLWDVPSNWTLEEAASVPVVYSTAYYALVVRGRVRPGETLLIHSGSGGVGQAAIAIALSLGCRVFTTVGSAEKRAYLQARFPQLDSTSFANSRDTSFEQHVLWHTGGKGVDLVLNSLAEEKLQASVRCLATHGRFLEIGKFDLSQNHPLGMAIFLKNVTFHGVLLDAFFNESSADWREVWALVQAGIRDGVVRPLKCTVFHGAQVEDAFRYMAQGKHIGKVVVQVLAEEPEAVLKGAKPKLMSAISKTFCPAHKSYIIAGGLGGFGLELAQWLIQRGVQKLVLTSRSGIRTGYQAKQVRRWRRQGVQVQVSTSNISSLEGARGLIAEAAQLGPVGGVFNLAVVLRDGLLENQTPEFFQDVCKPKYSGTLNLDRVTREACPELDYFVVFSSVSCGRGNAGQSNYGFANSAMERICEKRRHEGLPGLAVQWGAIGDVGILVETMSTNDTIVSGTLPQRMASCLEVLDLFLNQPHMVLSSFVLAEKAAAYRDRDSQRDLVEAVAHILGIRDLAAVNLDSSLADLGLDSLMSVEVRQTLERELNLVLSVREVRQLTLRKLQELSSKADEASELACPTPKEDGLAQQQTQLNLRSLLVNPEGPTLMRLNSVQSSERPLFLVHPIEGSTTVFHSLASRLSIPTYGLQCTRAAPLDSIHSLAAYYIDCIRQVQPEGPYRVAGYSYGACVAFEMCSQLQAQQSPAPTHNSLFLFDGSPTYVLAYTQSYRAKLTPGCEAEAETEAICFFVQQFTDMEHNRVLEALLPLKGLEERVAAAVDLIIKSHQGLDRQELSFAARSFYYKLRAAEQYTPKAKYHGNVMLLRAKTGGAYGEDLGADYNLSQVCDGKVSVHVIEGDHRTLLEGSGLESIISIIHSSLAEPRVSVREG
# FAS-TE inh conf = FAS thioesterase (human) inhibition, confirmation | recombinant FAS-TE, OMFH fluorogenic substrate, fluorescence | AID 624325 | 2,300 tested, 45% active | inhibition, % at 15 µM | shares compounds with FAS-TE inh;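 active means compounds inhibiting the enzyme by at least 50% at 15 µM in any one of the replicates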;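 further: 0% = enzyme with DMSO only and 100% = wells lacking enzyme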
# SENP1 conf = confirmation of human SENP1 SUMO protease inhibitors; AID 651678; shares compounds with SENP1 inh; 520 tested, 34% active; inhibition, % at 10 µM; recombinant SENP1, CyPet-SUMO1-YPet FRET cleavage; in the data active means inhibition mostly above about 35%, no sharp cut-off; inactive means mostly below about 32%;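 further: 0% = enzyme with DMSO and 100% = no enzyme control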
# SENP1 kinetic = confirmation of human SENP1 SUMO protease inhibitors, kinetic; shares compounds with SENP1 inh; recombinant SENP1, CyPet-SUMO1-YPet FRET kinetic cleavage; inhibition, % at 10 µM; 520 tested, 26% active; AID 651690; in the data active means inhibition mostly above about 32%, no sharp cut-off; inactive means mostly below about 29%;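 further: 0% = DMSO with enzyme and 100% = no enzyme substrate only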
# * = called active by the depositor; ? = inconclusive; nt = not tested or not shown.
SMILES,GASC-1 inh,SENP1 inh,Arrestin-AP2 inh,FAS-TE inh,SENP1 conf,SENP1 kinetic,others
O=C(Nc1ccc(F)c(Cl)c1)Nc1cnccn1,2.2,1.7,17.2,-3.9,nt,nt,
C[C@H](NC(=O)C1CCN(S(=O)(=O)c2ccccc2)CC1)C(=O)NCc1cccc(Cl)c1,-0.5,-0.2,-4.6,6.4,nt,nt,
Nc1ccc2c(c1)C(=O)N(CC1CCCO1)C2=O (stereo not given),-2.1,61.9*,0.9,-4.0,64.6*,47.6*,
CC(=O)c1cccc(NC(=O)COC(=O)CCC(=O)c2cccs2)c1,nt,3.3,-11.4,-0.8,nt,nt,
Cn1c(=O)c2[nH]c(-c3ccccc3)c(O)c2n(C)c1=O,1.3,60.0*,27.6,-14.7,56.2*,54.1*,
O=C(C[n+]1cccc2ccccc21)c1ccc(Br)cc1,10.9,57.2*,4.4,-4.3,4.9,10.6,
NC(=S)c1cc2ccc(O)cc2oc1=O,-0.8,10.4,2.1,-8.6,nt,nt,
Cc1ccc(/C=N/NC(=O)CSc2nc3ccccc3c(=O)n2-c2ccccc2)s1,-7.8,0.6,31.7,-13.0,nt,nt,
Cc1nnc(SCC(=O)Nc2ncc(Cl)cc2Cl)n1Cc1ccccc1,-9.4,3.1,-0.4,-0.8,nt,nt,
Cc1nc(-c2cccc(NC(=O)c3ccco3)c2)cs1,0.2,-1.1,1.8,-1.1,nt,nt,
CCN1CCN(S(=O)(=O)c2ccc(OC)c(NC(=O)c3ccccc3F)c2)CC1,34.7,0.5,-4.5,1.1,nt,nt,
Cc1ccc(N(CC(=O)NC(C)C)C(=O)CCC(=O)Nc2ccccn2)cc1,-14.0,2.9,-4.0,-3.3,nt,nt,
CN(CC(=O)Nc1ccc(Cl)c(Cl)c1)C1CCCCC1,-3.0,3.5,5.5,31.1,nt,nt,
O=C(NC1CCCN(CCc2ccccc2)C1)c1c[nH]c2ccccc12 (stereo not given),-4.1,0.1,37.4,-9.1,nt,nt,
COc1ccc([N+](=O)[O-])cc1NC(=O)CSc1ccccc1,11.7,0.9,6.0,38.7,nt,nt,
Cc1ccc(C(=O)C[n+]2cccc3ccccc32)cc1,-1.5,30.2*,-1.6,-22.0,14.4,15.8,
Cc1nc2ccccc2n1Cc1ccccc1Br,-18.8,1.1,-17.5,-3.6,nt,nt,
O=C(NN1C(=O)C2C(c3ccccc3)C=CC(c3ccccc3)C2C1=O)c1cccc(Br)c1 (stereo not given),14.0,40.5*,37.5,53.8*,11.2,12.3,FAS-TE inh conf=45.4*
CCOC(=O)c1c(NC(=O)c2cc(-c3ccc(O)cc3)on2)sc(C(C)=O)c1C,32.2,31.3*,18.7,1.5,-3.0,-7.7,
CCN1C(=O)[C@H]2[C@@H](c3ccc(-c4ccc(Cl)c(Cl)c4)cc3)N[C@@](CC(C)C)(C(=O)OC)[C@H]2C1=O,?,3.0,-1.9,42.5,nt,nt,
CCC(=Nc1ccc(N)cc1)C1=C(O)C(C(=O)OC)C(C)(C)CC1=O (stereo not given),-4.7,54.1*,-0.8,-8.2,1.4,-2.5,
COc1cccc(CNC(=O)C2CCC(=O)N(CCc3cccc(F)c3)C2)c1 (stereo not given),4.5,2.2,28.7,-1.3,nt,nt,
N#C/C(C(=O)N1CCOCC1)=C1/SC(Cc2ccccc2)C(=O)N1c1ccccc1 (stereo not given),-3.6,37.4*,19.9,-4.7,-4.8,4.3,
N=c1oc2ccc([N+](=O)[O-])cc2cc1C(=O)NCc1ccccc1,-1.7,57.0*,6.6,37.1,60.1*,34.4,
COc1ccc(C(=O)C(C)[n+]2ccc(C)c3ccccc32)cc1[N+](=O)[O-] (stereo not given),12.2,77.9*,11.6,-7.3,5.9,7.8,
Cc1cc(C)cc(-n2c(C)cc(C(=S)N3CCOCC3)c2C)c1,10.1,2.4,22.0,9.2,nt,nt,
N#CC1=C(N)Oc2cc(Nc3ccccc3)ccc2C1c1ccncc1 (stereo not given),2.7,76.7*,-12.7,-39.0,30.6*,23.7,
